This note sets out measurements from ChEMBL document CHEMBL1938274, “Discovery of potent and specific CXCR3 antagonists” (Bioorg Med Chem Lett, 2012).

Each structure is given as a SMILES string.

Series [1] can be described thus: Mean residence time in cynomolgus monkey at 0.5 mg/kg, iv. The series is classed as ADME, organism-based, Macaca fascicularis. Further details: dose 0.5 mg/kg, route intravenous; call rule not given here. The settings on record: in vivo. A digest of the protocol:
(§1)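 Single intravenous dose in 10% N,N-dimethylacetamide, 10% ethanol, 30% propylene glycol, 50% water: 1 mg/kg mouse; 0.5 mg/kg rat, beagle dog, cynomolgus monkey. Plasma clearance also given as percent of hepatic blood flow.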

The nature of series [2]: Clearance in cynomolgus monkey at 0.5 mg/kg, iv. The series is classed as ADME, organism-based, Macaca fascicularis. Set-up: dose 0.5 mg/kg, route intravenous. Particulars: in vivo. A digest of the protocol:
as §1

The nature of series [3]: Clearance in rat at 0.5 mg/kg, iv. The series is classed as ADME, organism-based. Further details: dose 0.5 mg/kg, route intravenous. Particulars: in vivo. A digest of the protocol: as §1
Series [4] is described as follows: Volume of distribution at steady state in cynomolgus monkey at 0.5 mg/kg, iv. The series is classed as ADME, organism-based, Macaca fascicularis. Set-up: dose 0.5 mg/kg, route intravenous. The settings on record: in vivo, read-out: Vdss. A digest of the protocol: as §1
A short description of series [5]: Volume of distribution at steady state in mouse at 1 mg/kg, iv. Set-up: dose 1 mg/kg, route intravenous. The settings on record: in vivo, read-out: Vdss. In kind it is ADME, organism-based. A digest of the protocol: as §1
Series [6] concerns the target T1, C-X-C chemokine receptor type 3 (Homo sapiens, UniProt P49682).
T1 sequence (P49682 whole entry): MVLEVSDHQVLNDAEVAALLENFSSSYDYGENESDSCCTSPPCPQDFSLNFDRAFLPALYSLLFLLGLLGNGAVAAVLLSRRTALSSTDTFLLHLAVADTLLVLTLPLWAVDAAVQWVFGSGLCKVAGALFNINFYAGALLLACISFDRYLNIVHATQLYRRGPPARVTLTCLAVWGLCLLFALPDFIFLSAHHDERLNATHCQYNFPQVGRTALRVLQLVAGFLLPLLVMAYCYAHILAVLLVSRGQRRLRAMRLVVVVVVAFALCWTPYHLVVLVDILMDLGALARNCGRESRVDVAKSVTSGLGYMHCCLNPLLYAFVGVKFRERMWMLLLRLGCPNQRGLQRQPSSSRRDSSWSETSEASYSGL
Nature of the series: Displacement of [125I]-IP-10 from CXCR3 in presence of 100% human serum. (Loss of bound radioactivity is the signal in a displacement assay; it reports binding, not function.)

Series [7] has as its system PBL. The series can be described thus: Toxicity in human PBL assessed as chromosomal aberrations at 7.81 to 1000 ug/mL. In kind it is cell-based. A digest of the protocol: (§2)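 Cultured human peripheral blood lymphocytes exposed at 7.81–1000 μg/mL, with and without S9 metabolic activation; chromosomal aberrations scored.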
Series [8] is described as follows: Volume of distribution at steady state in rat at 0.5 mg/kg, iv. The series is classed as ADME, organism-based. Set-up: dose 0.5 mg/kg, route intravenous. The settings on record: in vivo, read-out: Vdss. A digest of the protocol: as §1
Series [9] is described as follows: Apparent oral bioavailability in cynomolgus monkey at 2 mg/kg. In kind it is ADME, organism-based, Macaca fascicularis. Particulars: in vivo, read-out: Fapp.
The nature of series [10]: Apparent oral bioavailability in rat at 2 mg/kg. In kind it is ADME, organism-based. The settings on record: in vivo, read-out: Fapp.
Series [11] is described as follows: Mean residence time in rat at 0.5 mg/kg, iv. The series is classed as ADME, organism-based. Set-up: dose 0.5 mg/kg, route intravenous. The settings on record: in vivo. A digest of the protocol:
as §1

Series [12] is described as follows: Volume of distribution at steady state in Beagle dog at 0.5 mg/kg, iv. In kind it is ADME, organism-based, Canis lupus familiaris. Set-up: dose 0.5 mg/kg, route intravenous. The settings on record: in vivo, read-out: Vdss. A digest of the protocol: as §1
A short description of series [13]: Clearance in Beagle dog at 0.5 mg/kg, iv. In kind it is ADME, organism-based, Canis lupus familiaris. Further details: dose 0.5 mg/kg, route intravenous. The settings on record: in vivo. A digest of the protocol: as §1
A short description of series [14]: Apparent oral bioavailability in Beagle dog at 2 mg/kg. In kind it is ADME, organism-based, Canis lupus familiaris. The settings on record: in vivo, read-out: Fapp.
Series [15] in a line: Clearance in mouse at 1 mg/kg, iv. Particulars: in vivo. Further details: dose 1 mg/kg, route intravenous. The series is classed as ADME, organism-based. A digest of the protocol: as §1
The nature of series [16]: Mean residence time in mouse at 1 mg/kg, iv. The series is classed as ADME, organism-based. Further details: dose 1 mg/kg, route intravenous. The settings on record: in vivo. A digest of the protocol: as §1
The nature of series [17]: Apparent oral bioavailability in mouse at 5 mg/kg. Particulars: in vivo, read-out: Fapp. In kind it is ADME, organism-based.
Series [18] in a line: Mean residence time in Beagle dog at 0.5 mg/kg, iv. The series is classed as ADME, organism-based, Canis lupus familiaris. Further details: dose 0.5 mg/kg, route intravenous. Particulars: in vivo. A digest of the protocol: as §1
The test system of series [19] is PBL. The series can be described thus: Toxicity in human PBL assessed as chromosomal aberrations at 7.81 to 1000 ug/mL in the presence of S9. The series is classed as cell-based. A digest of the protocol: as §2
For series [20], the target named is T1, C-X-C chemokine receptor type 3. Nature of the series: Displacement of [125I]-IP-10 from CXCR3.
A further series addresses Cytochrome P450 3A4 (Homo sapiens, UniProt P08684). The series can be described thus: Time dependent inhibition of CYP3A4. In kind it is ADME.
In series [21] the test system is Blood. Nature of the series: Drug level in C57BL/6 mouse blood at 10 mg/kg, sc after 1 hr. In kind it is ADME, organism-based. Further details: dose 10 mg/kg, route subcutaneous. Particulars: in vivo. A digest of the protocol:
(§3)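 C57BL/6 mice given bleomycin intra-tracheally and dosed subcutaneously by osmotic mini-pump for 6 days; plasma collected to measure drug level, reported 1 h post dose.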

Series [22] has as its system Blood. The series can be described thus: Drug level in C57BL/6 mouse blood at 1 mg/kg, sc after 1 hr. In kind it is ADME, organism-based. Further details: dose 1 mg/kg, route subcutaneous. The settings on record: in vivo. A digest of the protocol:
as §3

Series [23] addresses T2, C-X-C chemokine receptor type 3 (Mus musculus, UniProt O88410).
T2 sequence (O88410 whole entry): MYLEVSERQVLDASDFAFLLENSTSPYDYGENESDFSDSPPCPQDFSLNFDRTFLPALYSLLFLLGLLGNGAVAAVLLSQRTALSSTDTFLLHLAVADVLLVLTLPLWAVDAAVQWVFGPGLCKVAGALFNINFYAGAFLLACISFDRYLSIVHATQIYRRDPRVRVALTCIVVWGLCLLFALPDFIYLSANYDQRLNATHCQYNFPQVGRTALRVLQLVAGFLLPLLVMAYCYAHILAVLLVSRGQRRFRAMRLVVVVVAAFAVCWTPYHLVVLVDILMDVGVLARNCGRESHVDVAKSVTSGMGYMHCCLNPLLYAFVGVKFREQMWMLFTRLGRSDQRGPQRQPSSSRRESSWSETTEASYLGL
Nature of the series: Receptor occupancy of CXCR3 in mouse whole blood assessed as inhibition of ITAC binding by fluorescence quenching based FACS analysis. Background: Flow cytometry measures light scatter and fluorescence of single cells or particles in a stream.

Sequence of Cytochrome P450 3A4 (P08684 whole entry): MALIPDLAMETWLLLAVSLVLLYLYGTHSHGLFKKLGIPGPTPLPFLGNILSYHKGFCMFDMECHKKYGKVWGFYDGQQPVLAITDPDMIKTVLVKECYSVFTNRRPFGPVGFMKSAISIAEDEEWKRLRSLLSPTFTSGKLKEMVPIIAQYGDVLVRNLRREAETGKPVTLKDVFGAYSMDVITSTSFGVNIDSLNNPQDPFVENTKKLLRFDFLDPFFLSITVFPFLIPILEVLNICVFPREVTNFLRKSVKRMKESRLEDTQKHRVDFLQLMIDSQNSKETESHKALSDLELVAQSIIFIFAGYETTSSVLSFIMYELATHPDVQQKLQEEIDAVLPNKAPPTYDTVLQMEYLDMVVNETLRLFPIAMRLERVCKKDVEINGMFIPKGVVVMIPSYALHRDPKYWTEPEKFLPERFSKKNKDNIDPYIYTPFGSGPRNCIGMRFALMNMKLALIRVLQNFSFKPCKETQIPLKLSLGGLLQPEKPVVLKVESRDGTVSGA

Take `C[C@H](c1nc2ncccc2c(=O)n1-c1ccc(F)cc1)N(CC1CCS(=O)(=O)CC1)C(=O)Cc1ccc(F)c(C(F)(F)F)c1`: the mean residence time MRT (as a rule, the average time that molecules of a dose stay in the body) amounted to 6.4 h in [1], 2.4 h in series [11], 2.1 h in [16] and 1.5 h in [18]. For the same molecule, the clearance (commonly a measure of how efficiently the substance is removed, as volume per time) in series [2] is 0.34 L/h/kg; in series [3], 2.1 L/h/kg; in series [13], 0.89 L/h/kg; in series [15] it was 0.34 L/h/kg. For the same molecule, the Vd was 2.2 L/kg in [4], 0.73 L/kg in series [5], 5 L/kg in series [8] and 1.3 L/kg in [12]. Moreover, the IC50 (in general, the concentration that gives 50% inhibition) worked out at 0.017 µM in series [6] and 0.007 µM in series [20]. Besides, the Activity result in the series on PBL [7] and with PBL [19] was “Non-toxic” in each case. Further, the bioavailability in series [9] is 51%; in series [10] it was > 100%; in series [14], > 100%; in series [17], 59%.
As for `C[C@H](c1nc2ncccc2c(=O)n1-c1ccc(F)cc1)N(CC1CCS(=O)(=O)CC1)C(=O)Cc1ccc(C(F)(F)F)c(F)c1`, the results for the IC50 in series [6] and in series [20] were 0.022 µM and 0.007 µM, respectively. The Activity result with PBL [7] and with PBL [19] was “Non-toxic” each time.
Turning to `CCOc1ccc(-c2c([C@@H](C)N(CCS(=O)(=O)CC)C(=O)Cc3ccc(F)c(C(F)(F)F)c3)nc3ccccn3c2=O)cc1`, on Cytochrome P450 3A4, the TDI result is given as “Not Active”.
Consider `CCS(=O)(=O)CCN(C(=O)Cc1ccc(F)c(C(F)(F)F)c1)[C@H](C)c1nc2ccccn2c(=O)c1-c1ccc(O)cc1`, for which the TDI result on Cytochrome P450 3A4 is on record as “Active”.
Same read-out and setting: the same measure for `CCOc1ccc(-c2c([C@@H](C)N(CCS(=O)(=O)CC)C(=O)Cc3ccc(F)c(C(F)(F)F)c3)nc3ncccn23)cc1`: “Not Active”; for `CCS(=O)(=O)CCN(C(=O)Cc1ccc(F)c(C(F)(F)F)c1)[C@H](C)c1nc2ncccn2c1-c1ccc(O)cc1`: “Active”.
`C[C@H](c1nc2ncccc2c(=O)n1-c1ccc(O)cc1)N(Cc1cccnc1)C(=O)Cc1ccc(OC(F)(F)F)cc1`: the figures for the IC50 in [6] and in series [20] were 0.0041 µM and 0.816 µM, respectively.
As to `CCS(=O)(=O)CCN(C(=O)Cc1ccc(F)c(C(F)(F)F)c1)[C@H](C)c1nc2ncccc2c(=O)n1-c1ccc(C#N)cc1`, the MRT came out at 1.7 h in series [1], 0.7 h in series [16] and 1.2 h in [18]. Moreover, the clearance was 0.74 L/h/kg in series [2], 1 L/h/kg in series [13] and 0.35 L/h/kg in series [15]. Further, the Activity result in the series with PBL [7] and in the series on PBL [19] was “Toxic” throughout. Also, the figures for the bioavailability in series [9], in [14] and in series [17] were 13%, 69% and 17%, respectively.
Consider `CCOc1ccc(-n2c([C@@H](C)N(Cc3cccnc3)C(=O)Cc3ccc(OC(F)(F)F)cc3)nc3ncccc3c2=O)cc1`, for which the values for the Drug uptake in the series with Blood [21] and in the series on Blood [22] were 2.3 mg/kg and 0.16 µM, respectively. For the same molecule, the IC50 in series [23] was determined as 1.9 µM.
Consider `CCS(=O)(=O)CCN(C(=O)Cc1ccc(F)c(C(F)(F)F)c1)[C@H](C)c1nc2ccccn2c(=O)c1-c1ccc(C#N)cc1`, for which the Activity entry in the series with PBL [7] and with PBL [19] was “Toxic” throughout.
On to `CCS(=O)(=O)CCN(C(=O)Cc1ccc(C(F)(F)F)c(F)c1)[C@H](C)c1nc2ncccc2c(=O)n1-c1ccc(C#N)cc1`, for which the Activity entry with PBL [7] and with PBL [19] was “Toxic” throughout.
